Source: PMC3355950 (The Journal of Neuroscience, 2012)
≈ marks a conversion by molar mass, not a printed value.

What was measured:
GluN1/2D-(2A S2) = GluN1/2D-(2A S2) (Rattus norvegicus, UniProt P35439+Q62645, A747T/D725Y/D811G/E700D/E740D/H791Q/I813M/K706R/K717R/K766R/K779Y/L705F/L808V/M763K/M815E/P736R/P799Q/Q699H/Q701Y/Q744S/R693K/R737G/R765G/R795P/R818T/S688T/S721N/S728Q/S822T/T686Q/T743V/T783S/V731T/V780I/Y702S/Y733F); assay: Two-electrode voltage-clamp recordings, Xenopus oocytes; assay type: cell-based; settings: 100 μM glutamate + 3 μM glycine
In short: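 cRNA from linearized constructs injected into female Xenopus laevis oocytes. Two-electrode voltage clamp done 3–4 d later at 23°C, holding at −40 mV, in 90 NaCl, 1 KCl, 10 HEPES, 0.5 BaCl₂, 0.01 EDTA (mM), pH 7.4. […] Max inhibition is (control − residual at saturating compound)/control.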

GluN1/GluN2A L780A = GluN1/GluN2A L780A (Rattus norvegicus, UniProt P35439+Q00959, L780A); assay: Two-electrode voltage-clamp recordings, Xenopus oocytes; assay type: cell-based; settings: 100 μM glutamate + 3 μM glycine
[1] = molecular target: GluN1 F754A co-expressed with GluN2A (Rattus norvegicus, UniProt P35439+Q00959, F754A); assay: as above; assay type: cell-based; settings: 100 μM glutamate + 3 μM glycine
[2] = Maximum solubility in extracellular oocyte recording solution; assay type: physicochemical; settings: aqueous buffer
GluK2 kainate receptors = GluK2 kainate receptors (Rattus norvegicus, UniProt P42260); assay: Two-electrode voltage-clamp recordings, Xenopus oocytes; assay type: cell-based; settings: 10 μM TCN-201
In short: (§1)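 Xenopus laevis oocytes (female) were injected with in vitro transcribed cRNA and recorded by two-electrode voltage clamp 3–4 d after injection at 23°C, holding at −40 mV. Voltage and current electrodes held 0.3 and 3.0 M KCl.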

GluN1/GluN2A L777A = GluN1/GluN2A L777A (Rattus norvegicus, UniProt P35439+Q00959, L777A); assay: Two-electrode voltage-clamp recordings, Xenopus oocytes; assay type: cell-based; settings: 100 μM glutamate + 3 μM glycine
GluN1/GluN2A L777A, sequence (Q00959 23-1464 L777A, other chains not shown): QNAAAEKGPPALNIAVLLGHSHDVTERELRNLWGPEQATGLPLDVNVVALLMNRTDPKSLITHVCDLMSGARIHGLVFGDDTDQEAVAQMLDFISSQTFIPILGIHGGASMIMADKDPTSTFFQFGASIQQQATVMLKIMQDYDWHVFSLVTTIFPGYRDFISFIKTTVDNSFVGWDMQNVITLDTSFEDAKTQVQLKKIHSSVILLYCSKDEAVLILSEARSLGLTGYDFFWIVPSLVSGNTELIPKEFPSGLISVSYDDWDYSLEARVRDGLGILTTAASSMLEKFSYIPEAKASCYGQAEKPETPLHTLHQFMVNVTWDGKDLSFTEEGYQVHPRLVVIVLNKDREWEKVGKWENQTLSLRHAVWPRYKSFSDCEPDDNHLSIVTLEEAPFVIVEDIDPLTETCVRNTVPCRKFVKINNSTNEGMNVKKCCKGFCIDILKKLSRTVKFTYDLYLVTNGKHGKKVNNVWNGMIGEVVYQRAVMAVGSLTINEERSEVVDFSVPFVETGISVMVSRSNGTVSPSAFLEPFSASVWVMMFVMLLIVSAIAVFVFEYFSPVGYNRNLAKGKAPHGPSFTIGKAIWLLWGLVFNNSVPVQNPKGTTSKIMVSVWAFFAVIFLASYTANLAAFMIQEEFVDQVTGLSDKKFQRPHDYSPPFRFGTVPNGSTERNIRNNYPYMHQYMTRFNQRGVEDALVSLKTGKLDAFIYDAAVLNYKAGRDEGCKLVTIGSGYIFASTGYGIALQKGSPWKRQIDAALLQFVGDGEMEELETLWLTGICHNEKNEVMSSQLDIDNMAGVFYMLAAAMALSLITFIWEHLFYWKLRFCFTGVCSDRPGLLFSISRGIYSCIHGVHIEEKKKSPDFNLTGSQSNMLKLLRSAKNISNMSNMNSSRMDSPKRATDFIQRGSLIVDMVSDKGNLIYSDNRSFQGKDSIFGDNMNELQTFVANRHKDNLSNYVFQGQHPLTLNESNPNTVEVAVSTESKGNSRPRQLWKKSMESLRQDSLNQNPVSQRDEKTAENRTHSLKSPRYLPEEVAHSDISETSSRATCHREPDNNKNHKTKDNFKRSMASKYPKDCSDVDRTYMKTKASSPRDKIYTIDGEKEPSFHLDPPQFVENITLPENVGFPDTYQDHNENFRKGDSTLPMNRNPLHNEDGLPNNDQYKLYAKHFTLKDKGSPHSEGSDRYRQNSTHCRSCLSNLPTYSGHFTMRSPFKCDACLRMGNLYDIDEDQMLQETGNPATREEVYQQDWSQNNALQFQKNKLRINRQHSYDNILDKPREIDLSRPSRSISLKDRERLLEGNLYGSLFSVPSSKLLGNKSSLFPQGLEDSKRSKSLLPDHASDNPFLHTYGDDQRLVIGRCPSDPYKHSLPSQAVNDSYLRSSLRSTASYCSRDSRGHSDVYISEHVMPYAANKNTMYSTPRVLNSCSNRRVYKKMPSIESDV

GluN1/GluN2A V783T = GluN1/GluN2A V783T (Rattus norvegicus, UniProt P35439+Q00959, V783T); assay: as above; assay type: cell-based; settings: 100 μM glutamate + 3 μM glycine
GluN1/GluN2A V783T, sequence (Q00959 23-1464 V783T, other chains not shown): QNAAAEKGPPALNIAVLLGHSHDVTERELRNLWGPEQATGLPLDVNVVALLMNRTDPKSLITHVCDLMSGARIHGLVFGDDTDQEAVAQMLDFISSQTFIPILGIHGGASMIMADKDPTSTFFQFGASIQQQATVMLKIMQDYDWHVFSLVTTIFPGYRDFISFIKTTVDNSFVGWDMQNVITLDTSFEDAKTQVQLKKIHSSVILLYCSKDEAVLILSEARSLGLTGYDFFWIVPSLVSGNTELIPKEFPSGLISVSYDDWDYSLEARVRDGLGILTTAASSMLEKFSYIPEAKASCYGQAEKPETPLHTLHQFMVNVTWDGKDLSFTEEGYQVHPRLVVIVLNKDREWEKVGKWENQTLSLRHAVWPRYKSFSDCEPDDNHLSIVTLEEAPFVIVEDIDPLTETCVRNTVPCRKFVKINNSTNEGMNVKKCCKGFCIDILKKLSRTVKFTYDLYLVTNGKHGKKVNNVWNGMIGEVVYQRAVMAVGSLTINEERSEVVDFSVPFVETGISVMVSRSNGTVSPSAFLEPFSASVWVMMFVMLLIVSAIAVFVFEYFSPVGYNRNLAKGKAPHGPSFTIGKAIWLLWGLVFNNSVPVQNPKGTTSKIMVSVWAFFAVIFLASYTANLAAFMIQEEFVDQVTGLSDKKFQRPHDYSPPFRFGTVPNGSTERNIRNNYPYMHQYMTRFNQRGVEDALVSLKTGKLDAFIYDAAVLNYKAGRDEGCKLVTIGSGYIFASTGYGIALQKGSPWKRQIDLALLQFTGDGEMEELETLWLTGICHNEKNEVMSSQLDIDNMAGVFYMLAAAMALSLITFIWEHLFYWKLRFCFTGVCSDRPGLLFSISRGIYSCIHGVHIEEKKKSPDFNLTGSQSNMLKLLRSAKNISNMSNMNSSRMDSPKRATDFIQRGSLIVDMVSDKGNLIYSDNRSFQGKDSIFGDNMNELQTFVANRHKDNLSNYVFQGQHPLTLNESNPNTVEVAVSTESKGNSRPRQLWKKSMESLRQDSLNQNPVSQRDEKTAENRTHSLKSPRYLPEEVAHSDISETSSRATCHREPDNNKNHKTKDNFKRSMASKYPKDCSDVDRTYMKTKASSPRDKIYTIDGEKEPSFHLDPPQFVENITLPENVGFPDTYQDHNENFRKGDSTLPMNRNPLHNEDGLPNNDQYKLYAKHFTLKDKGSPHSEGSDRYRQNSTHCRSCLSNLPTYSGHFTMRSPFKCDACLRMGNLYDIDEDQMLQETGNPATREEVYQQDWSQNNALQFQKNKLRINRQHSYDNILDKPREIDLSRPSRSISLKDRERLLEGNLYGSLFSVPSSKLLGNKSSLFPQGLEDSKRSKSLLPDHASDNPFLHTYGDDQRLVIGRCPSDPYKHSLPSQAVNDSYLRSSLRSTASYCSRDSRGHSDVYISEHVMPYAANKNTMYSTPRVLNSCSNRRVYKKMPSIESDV

[3] = molecular target: GluN1-1b/GluN2A receptors (Rattus norvegicus, UniProt P35439+Q00959); assay: Two-electrode voltage-clamp recordings, Xenopus oocytes; assay type: cell-based; settings: 3 μM TCN-201, 30 μM glycine; contains exon 5
In short: as §1

GluN1/GluN2B = GluN1/GluN2B (Rattus norvegicus, UniProt P35439+Q00960); assay: Two-electrode voltage-clamp recordings, Xenopus oocytes; assay type: cell-based; settings: 100 μM glutamate + 3 μM glycine; N.E. = no effect at 10 μM TCN-201
GluN1/GluN2B, sequence (Q00960 27-1482, other chains not shown): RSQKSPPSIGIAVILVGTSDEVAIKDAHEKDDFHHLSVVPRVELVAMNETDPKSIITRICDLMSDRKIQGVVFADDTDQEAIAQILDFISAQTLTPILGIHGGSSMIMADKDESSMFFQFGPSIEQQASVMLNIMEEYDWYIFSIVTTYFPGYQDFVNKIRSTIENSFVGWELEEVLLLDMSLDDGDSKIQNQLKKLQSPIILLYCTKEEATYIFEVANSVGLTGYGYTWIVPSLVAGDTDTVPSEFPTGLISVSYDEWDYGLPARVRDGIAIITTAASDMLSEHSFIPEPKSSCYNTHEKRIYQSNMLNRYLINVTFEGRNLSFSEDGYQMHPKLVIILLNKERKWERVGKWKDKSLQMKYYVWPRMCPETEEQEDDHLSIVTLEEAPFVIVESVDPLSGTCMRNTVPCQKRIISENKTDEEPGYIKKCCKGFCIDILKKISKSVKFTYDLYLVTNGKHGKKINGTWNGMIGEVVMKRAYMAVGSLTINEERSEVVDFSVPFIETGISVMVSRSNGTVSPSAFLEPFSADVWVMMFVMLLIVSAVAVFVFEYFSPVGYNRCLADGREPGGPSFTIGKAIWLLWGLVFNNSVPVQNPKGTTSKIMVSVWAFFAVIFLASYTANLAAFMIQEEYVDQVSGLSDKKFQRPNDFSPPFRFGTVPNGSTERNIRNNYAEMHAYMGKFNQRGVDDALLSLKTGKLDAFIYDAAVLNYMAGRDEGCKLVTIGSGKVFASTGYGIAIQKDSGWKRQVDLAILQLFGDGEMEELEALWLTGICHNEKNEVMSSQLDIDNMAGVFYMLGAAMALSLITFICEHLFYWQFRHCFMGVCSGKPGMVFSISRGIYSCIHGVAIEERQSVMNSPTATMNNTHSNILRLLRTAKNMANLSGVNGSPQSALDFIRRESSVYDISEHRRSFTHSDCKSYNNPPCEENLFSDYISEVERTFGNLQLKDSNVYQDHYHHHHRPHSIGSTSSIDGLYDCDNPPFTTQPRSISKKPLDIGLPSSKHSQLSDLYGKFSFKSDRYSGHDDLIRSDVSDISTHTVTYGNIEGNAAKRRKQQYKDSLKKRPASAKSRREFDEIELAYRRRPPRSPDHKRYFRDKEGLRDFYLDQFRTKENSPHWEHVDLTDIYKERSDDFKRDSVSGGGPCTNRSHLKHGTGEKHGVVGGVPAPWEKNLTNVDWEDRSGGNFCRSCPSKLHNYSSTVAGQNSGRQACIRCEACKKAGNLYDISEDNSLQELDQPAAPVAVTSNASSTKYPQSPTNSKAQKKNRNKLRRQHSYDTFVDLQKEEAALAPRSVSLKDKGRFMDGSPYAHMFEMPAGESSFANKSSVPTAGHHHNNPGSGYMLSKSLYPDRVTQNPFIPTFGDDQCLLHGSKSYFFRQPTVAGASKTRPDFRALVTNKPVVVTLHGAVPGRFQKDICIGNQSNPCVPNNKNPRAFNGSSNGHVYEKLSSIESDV

GluN1/2A-ΔATD = GluN1/2A-ΔATD (Rattus norvegicus, UniProt P35439+Q00959); assay: as above; assay type: cell-based; settings: 100 μM glutamate plus 30 μM glycine; vs GluN1/GluN2A

O=C(NNC(=O)c1ccc(CNS(=O)(=O)c2ccc(F)c(Cl)c2)cc1)c1ccccc1 [TCN-201, 3-chloro-4-fluoro-N-[(4-[(2-(phenylcarbonyl)hydrazino)carbonyl]phenyl)methyl]-benzenesulfonamide]
TCN-201 activity Max. % inhibition (GluN1/2D-(2A S2)): 91 ± 4% | TCN-201 activity nH (GluN1/2D-(2A S2)): 2.1 | Response, % of control at 10 μM TCN-201 (GluN1/GluN2A L780A): 67% of control at 10 μM TCN-201 | TCN-201 activity Max. % inhibition [1]: 98 ± 1% | TCN-201 activity nH [1]: 1.4 | solubility [2]: 18 µM (≈ 8.31 µg/mL) | Effect on responses activated by 100 μM glutamate (GluK2 kainate receptors): did not affect responses | TCN-201 activity Max. % inhibition (GluN1/GluN2A L777A): 98 ± 1% | TCN-201 activity nH (GluN1/GluN2A L777A): 1.2 | TCN-201 activity Max. % inhibition (GluN1/GluN2A V783T): 91 ± 1% | TCN-201 activity nH (GluN1/GluN2A V783T): 1.5 | Response, % of control [3]: 49 ± 2 % of control | TCN-201 activity IC50 (GluN1/GluN2B): did not inhibit and N.E. | Inhibition by 3 μM TCN-201 (GluN1/2A-ΔATD): did not reduce inhibition
